1 compound from ChEMBL document CHEMBL1154352, “Toll-like receptor 7 selective synthetic oligoribonucleotide agonists: synthesis and structure-activity relationship studies” (J Med Chem, 2009) can be followed below.

The source made the active and inactive calls. No cut-off for these calls is given here.

Data set [1] relates to PBMC. Put plainly: Immunomodulatory activity in human PBMC assessed as induction of IL6 at 50 ug/ml after 24 hrs. The format is functional, cell-based. Summed up:
(§1)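 Human PBMCs plated at 5 × 10^6 cells/mL; compounds dissolved in PBS added at various concentrations, 37 °C for 24 h. Supernatant cytokines/chemokines quantified with human Luminex multiplex kit.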

Data set [2] is filed under the species Homo sapiens. Put plainly: Immunostimulatory activity in human mDC assessed as induction of IL12 at 100 ug/ml after 24 hrs. The format is functional. Summed up: (§2)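 Human mDCs isolated from PBMCs by CD19+ B-cell depletion then BDCA1 positive selection; plated at 1 × 10^6 cells/mL, compounds in PBS, 37 °C for 24 h; supernatant cytokines by human Luminex multiplex. Representative of four independent experiments.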

Data set [3] concerns PBMC. Put plainly: Immunomodulatory activity in human PBMC assessed as induction of IP10 at 50 ug/ml after 24 hrs. The format is functional, cell-based. Summed up:
as §1

For data set [4], the system named is PBMC. Put plainly: Immunomodulatory activity in human PBMC assessed as induction of MIP1alpha at 50 ug/ml after 24 hrs. The data set is classed as functional, cell-based. Summed up: as §1
The subject of data set [5] is PBMC. The experiment in a line: Immunomodulatory activity in human PBMC assessed as induction of IL12 at 50 ug/ml after 24 hrs. The format is functional, cell-based. Summed up:
as §1

The species entered for data set [6] is Homo sapiens. Put plainly: Ratio of human TLR7 activity to human TLR8 activity. Summed up:
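TLR7/TLR8 ratio computed from fold NF-κB (SEAP reporter) activation in HEK293 cells stably expressing human TLR7 versus TLR8, compounds at 50 μg/mL, 18 h exposure; representative of three independent experiments.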

Data set [7] relates to PBMC. The experiment in a line: Immunomodulatory activity in human PBMC assessed as induction of TNFalpha at 50 ug/ml after 24 hrs. The format is functional, cell-based. The gist of the method:
as §1

The subject of data set [8] is PBMC. Put plainly: Immunomodulatory activity in human PBMC assessed as induction of MCP1 at 50 ug/ml after 24 hrs. The format is functional, cell-based. Summed up:
as §1

In the next data set the test system is Mus musculus. Put plainly: Immunomodulatory activity in C57BL/6 mouse assessed as induction of IL12 release at 25 mg/kg, sc after 2 hrs by ELISA. The format is functional, organism-based. Details: dose 25 mg/kg. Summed up: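 Female C57BL/6 wild-type mice, 5–8 weeks old, n=3; compounds given subcutaneously at 10 or 25 mg/kg. Retro-orbital blood at 2 h; serum cytokines by mouse Luminex multiplex or IL-12 ELISA.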

The species entered for data set [9] is Homo sapiens. The experiment in a line: Immunostimulatory activity in human pDC assessed as induction of IP10 at 100 ug/ml after 24 hrs. The format is functional. Summed up:
(§3)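 Human pDCs plated at 1 × 10^6 cells/mL; compounds in PBS added, 37 °C for 24 h; supernatant cytokines/chemokines by human Luminex multiplex kit.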

The species named for data set [10] is Homo sapiens. Put plainly: Immunostimulatory activity in human pDC assessed as induction of IL6 at 100 ug/ml after 24 hrs. The data set is classed as functional. The gist of the method:
as §3

The species entered for data set [11] is Homo sapiens. The experiment in a line: Immunostimulatory activity in human mDC assessed as induction of IP10 at 100 ug/ml after 24 hrs. The format is functional. The gist of the method:
as §2

The target in data set [12] is Toll-like receptor 3 (Homo sapiens) (UniProt O15455). Put plainly: Activation of human TLR3 expressed in HEK293 assessed as induction of NF-kappaB activity reporter gene assay. The data set is classed as cell-based. (In a reporter assay the amount or activity of a reporter protein is the signal.)
Toll-like receptor 3 (Homo sapiens), sequence (O15455 whole entry): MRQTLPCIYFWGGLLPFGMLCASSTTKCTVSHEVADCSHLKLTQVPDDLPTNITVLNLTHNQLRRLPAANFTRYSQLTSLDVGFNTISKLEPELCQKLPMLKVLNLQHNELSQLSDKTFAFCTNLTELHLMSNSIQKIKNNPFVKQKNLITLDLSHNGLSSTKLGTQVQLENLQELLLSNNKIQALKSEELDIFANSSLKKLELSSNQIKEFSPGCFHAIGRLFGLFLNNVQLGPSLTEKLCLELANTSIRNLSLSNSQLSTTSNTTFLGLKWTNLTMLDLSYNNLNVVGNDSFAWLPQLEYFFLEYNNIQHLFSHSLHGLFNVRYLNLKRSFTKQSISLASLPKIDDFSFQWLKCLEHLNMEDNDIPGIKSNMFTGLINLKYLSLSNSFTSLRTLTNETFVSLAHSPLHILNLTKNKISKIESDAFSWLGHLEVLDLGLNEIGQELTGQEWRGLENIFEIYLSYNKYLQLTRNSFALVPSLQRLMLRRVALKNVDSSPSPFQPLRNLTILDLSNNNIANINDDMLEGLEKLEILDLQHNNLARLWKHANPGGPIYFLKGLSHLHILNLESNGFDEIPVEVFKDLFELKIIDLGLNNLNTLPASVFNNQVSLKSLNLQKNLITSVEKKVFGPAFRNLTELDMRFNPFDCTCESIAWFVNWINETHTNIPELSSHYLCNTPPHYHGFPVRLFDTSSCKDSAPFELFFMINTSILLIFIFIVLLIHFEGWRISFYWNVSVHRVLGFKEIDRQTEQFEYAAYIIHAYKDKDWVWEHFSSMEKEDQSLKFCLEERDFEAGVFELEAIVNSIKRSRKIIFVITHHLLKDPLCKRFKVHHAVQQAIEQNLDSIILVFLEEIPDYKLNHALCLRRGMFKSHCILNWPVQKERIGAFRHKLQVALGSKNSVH
The subject of data set [13] is PBMC. Put plainly: Immunomodulatory activity in human PBMC assessed as induction of IL1-beta at 50 ug/ml after 24 hrs. The data set is classed as functional, cell-based. Summed up:
as §1

The species named for data set [14] is Homo sapiens. Put plainly: Immunostimulatory activity in human mDC assessed as induction of IFNalpha at 100 ug/ml after 24 hrs. The format is functional. The gist of the method:
as §2

The subject of data set [15] is PBMC. The experiment in a line: Immunomodulatory activity in human PBMC assessed as induction of MIP1beta at 50 ug/ml after 24 hrs. The data set is classed as functional, cell-based. The gist of the method:
as §1

For data set [16], the species on record is Homo sapiens. Put plainly: Immunostimulatory activity in human mDC assessed as induction of TNFalpha at 100 ug/ml after 24 hrs. The format is functional. The gist of the method:
as §2

In data set [17] the target is T1, Toll-like receptor 7 (Homo sapiens) (UniProt Q9NYK1).
T1 sequence (whole entry): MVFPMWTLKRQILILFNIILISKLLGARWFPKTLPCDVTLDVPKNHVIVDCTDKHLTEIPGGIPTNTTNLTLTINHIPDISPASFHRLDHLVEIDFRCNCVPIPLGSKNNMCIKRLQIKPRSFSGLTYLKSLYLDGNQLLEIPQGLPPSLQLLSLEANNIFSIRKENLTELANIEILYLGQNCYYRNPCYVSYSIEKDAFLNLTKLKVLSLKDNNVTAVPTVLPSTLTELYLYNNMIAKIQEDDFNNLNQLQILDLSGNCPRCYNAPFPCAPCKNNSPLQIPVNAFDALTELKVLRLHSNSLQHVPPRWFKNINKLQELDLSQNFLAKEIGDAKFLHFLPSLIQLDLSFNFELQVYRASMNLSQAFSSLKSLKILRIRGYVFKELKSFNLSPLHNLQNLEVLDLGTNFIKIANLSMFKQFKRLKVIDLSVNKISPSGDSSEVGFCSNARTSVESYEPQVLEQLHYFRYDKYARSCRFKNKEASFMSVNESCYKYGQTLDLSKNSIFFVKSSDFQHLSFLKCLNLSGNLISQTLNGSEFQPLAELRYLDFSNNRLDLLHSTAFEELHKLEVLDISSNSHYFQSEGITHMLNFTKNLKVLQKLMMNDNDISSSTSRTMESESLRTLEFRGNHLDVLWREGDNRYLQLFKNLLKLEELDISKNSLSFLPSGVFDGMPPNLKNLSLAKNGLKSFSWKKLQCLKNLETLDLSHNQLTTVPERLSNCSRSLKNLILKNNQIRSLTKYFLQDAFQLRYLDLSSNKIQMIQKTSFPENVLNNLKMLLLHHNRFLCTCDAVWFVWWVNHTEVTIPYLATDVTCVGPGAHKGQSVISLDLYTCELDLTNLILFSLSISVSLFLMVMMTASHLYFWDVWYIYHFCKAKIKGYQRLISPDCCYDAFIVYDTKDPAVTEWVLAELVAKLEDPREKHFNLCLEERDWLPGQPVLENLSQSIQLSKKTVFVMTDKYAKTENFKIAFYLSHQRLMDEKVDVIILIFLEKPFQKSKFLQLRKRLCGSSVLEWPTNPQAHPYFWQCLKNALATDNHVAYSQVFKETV
The experiment in a line: Activation of human TLR7 expressed in HEK293XL assessed as fold induction of NF-kappaB activity at 50 ug/ml after 18 hrs by reporter gene assay relative to control. The gist of the method: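 HEK293 cells stably expressing human TLR7 or TLR8, transiently transfected with SEAP reporter plasmid; medium replaced, SIMRA compounds added, 18 h incubation. Supernatant SEAP measured by QuantiBlue; expressed as fold increase in NF-κB activity over PBS control. Tabulated data at 50 μg/mL, representative of three independent experiments.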

A short description of data set [18]: Metabolic stability in human serum assessed as full length product remaining after 10 mins by HPLC. To be noted: read-out: Stability. The format is ADME, cell-free. The gist of the method:
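About 0.5 A260 units compound in 1% human serum in PBS, 37 °C; aliquot taken at 10 min, analysed by anion-exchange HPLC for percent intact full-length product.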

Data set [19] is filed under the species Homo sapiens. Put plainly: Immunostimulatory activity in human pDC assessed as induction of IFNalpha at 100 ug/ml after 24 hrs. The data set is classed as functional. Summed up:
as §3

The species entered for data set [20] is Homo sapiens. Put plainly: Immunostimulatory activity in human mDC assessed as induction of IL6 at 100 ug/ml after 24 hrs. The data set is classed as functional. The gist of the method:
as §2

Data set [21] has as its system PBMC. The experiment in a line: Immunomodulatory activity in human PBMC assessed as induction of IFNalpha at 50 ug/ml after 24 hrs. The format is functional, cell-based. Summed up: as §1

`Nc1ccn([C@@H]2O[C@H](COP(=O)(S)O[C@H]3[C@@H](O)[C@H](n4cnc5c(N)ncnc54)O[C@@H]3CO)[C@@H](OP(=O)(S)OC[C@H]3O[C@@H](n4ccc(=O)[nH]c4=O)[C@H](O)[C@@H]3OP(=O)(S)OC[C@H]3O[C@@H](n4ccc(=O)[nH]c4=O)[C@H](O)[C@@H]3OP(=O)(S)OC[C@H]3O[C@@H](n4ccc5c(=O)[nH]c(N)nc54)[C@H](O)[C@@H]3OP(=O)(S)OC[C@H]3O[C@@H](n4cnc5c(N)ncnc54)[C@H](O)[C@@H]3OP(=O)(S)OC[C@H]3O[C@@H](n4ccc(N)nc4=O)[C@H](O)[C@@H]3OP(=O)(S)OC[C@H]3O[C@@H](n4ccc5c(=O)[nH]c(N)nc54)[C@H](O)[C@@H]3OP(=O)(S)OC[C@H]3O[C@@H](n4cnc5c(N)ncnc54)[C@H](O)[C@@H]3OP(=O)(S)OC[C@H]3O[C@@H](n4ccc(=O)[nH]c4=O)[C@H](O)[C@@H]3OP(=O)(S)OC[C@H]3O[C@@H](n4ccc(=O)[nH]c4=O)[C@H](O)[C@@H]3OP(=O)(S)OCC(O)COP(=O)(S)O[C@H]3[C@@H](O)[C@H](n4ccc(=O)[nH]c4=O)O[C@@H]3COP(=O)(S)O[C@H]3[C@@H](O)[C@H](n4ccc(=O)[nH]c4=O)O[C@@H]3COP(=O)(S)O[C@H]3[C@@H](O)[C@H](n4cnc5c(N)ncnc54)O[C@@H]3COP(=O)(S)O[C@H]3[C@@H](O)[C@H](n4ccc5c(=O)[nH]c(N)nc54)O[C@@H]3COP(=O)(S)O[C@H]3[C@@H](O)[C@H](n4ccc(N)nc4=O)O[C@@H]3COP(=O)(S)O[C@H]3[C@@H](O)[C@H](n4cnc5c(N)ncnc54)O[C@@H]3COP(=O)(S)O[C@H]3[C@@H](O)[C@H](n4ccc5c(=O)[nH]c(N)nc54)O[C@@H]3COP(=O)(S)O[C@H]3[C@@H](O)[C@H](n4ccc(=O)[nH]c4=O)O[C@@H]3COP(=O)(S)O[C@H]3[C@@H](O)[C@H](n4ccc(=O)[nH]c4=O)O[C@@H]3COP(=O)(S)O[C@H]3[C@@H](O)[C@H](n4ccc(N)nc4=O)O[C@@H]3COP(=O)(S)O[C@H]3[C@@H](O)[C@H](n4cnc5c(N)ncnc54)O[C@@H]3CO)[C@H]2O)c(=O)n1` (some centres not stated): the Activity with PBMC [1] was 2380 pg/mL; with PBMC [3] it was 199 pg/mL; in the data set on PBMC [4], 3620 pg/mL; with PBMC [5], 360 pg/mL; in the data set on PBMC [7] it was 174 pg/mL; in the data set with PBMC [8], 49100 pg/mL. Besides, the Activity in the data set on PBMC [13] is 218 pg/mL; in the data set with PBMC [15], 7330 pg/mL; in the data set with PBMC [21], 106 pg/mL. Besides, the outcome in the data set listed under Homo sapiens [2], in the data set with Mus musculus, in the data set listed under Homo sapiens [9], in the data set listed under Homo sapiens [10], in the data set listed under Homo sapiens [11] and in the data set filed under Homo sapiens [14] was Active. For the same compound, the result in the data set listed under Homo sapiens [16], in the data set filed under Homo sapiens [19] and in the data set listed under Homo sapiens [20] was Active. In the data set filed under Homo sapiens [6], the Ratio was determined as 7.9. Moreover, in data set [12], the outcome was inactive. In addition, the fold change (FC) in data set [17] came out at 16.6. Moreover, the remaining at 10 min in data set [18] was 86%.
